From ChEMBL document CHEMBL4251593, “Nontoxic combretafuranone analogues with high in vitro antibacterial activity” (Eur J Med Chem, 2018)
Values after ≈ are worked out from the molar mass of the structure shown.

Legend:
Klebsiella pneumoniae [1] = assay: Antibacterial activity against Klebsiella pneumoniae HK11750/08 clinical isolate after 48 hrs by microdilution assay; assay type: functional; conditions: HK11750/08, 48 h
Escherichia coli [2] = assay: Antibacterial activity against Escherichia coli ATCC 8739 after 48 hrs by microdilution assay; assay type: functional; conditions: ATCC 8739, 48 h
Outline: (§1)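 Broth microdilution in Mueller-Hinton medium buffered to pH 7.4 (±0.2), with DMSO as diluent at no more than 2% final. Compounds were tested as 2-fold serial dilutions from 2000 to 0.488 µmol/l. The inoculum was 0.5 McFarland (1.5×10^8 cfu/ml). Plates were held at 37 °C and read visually at 24 and 48 h. MIC was taken as 95% growth inhibition versus control, determined twice in duplicate.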

[3] = test system: Staphylococcus epidermidis; assay: Antibacterial activity against Staphylococcus epidermidis HK6966/08 clinical isolate after 24 hrs by microdilution assay; assay type: functional; conditions: HK6966/08, 24 h
Pseudomonas aeruginosa [4] = assay: Antibacterial activity against Pseudomonas aeruginosa ATCC 9027 after 24 hrs by microdilution assay; assay type: functional; conditions: ATCC 9027, 24 h; outline: as §1
[5] = test system: Staphylococcus epidermidis; assay: Antibacterial activity against Staphylococcus epidermidis HK6966/08 clinical isolate after 48 hrs by microdilution assay; assay type: functional; conditions: HK6966/08, 48 h
TERT-RPE1 [6] = assay: Induction of apoptosis in human RPE1 cells assessed as caspase 3/7 activity after 24 hrs by caspase-glo luminescent assay; assay type: cell-based; conditions: RPE-1, 24 h
Outline: (§2)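 Cells were seeded at 500 per well in their growth media and exposed to 12 concentrations from 40 µM to 1 nM, delivered from DMSO, in triplicate. After 24 h, caspase-3/7 activity was read by Caspase-Glo luminescence. Data were normalized and ED50 was fitted by variable-slope nonlinear regression.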

Staphylococcus aureus [7] = assay: Antibacterial activity against Staphylococcus aureus ATCC 6538 after 48 hrs by microdilution assay; assay type: functional; conditions: ATCC 6538, 48 h
Klebsiella pneumoniae [8] = assay: Antibacterial activity against Klebsiella pneumoniae HK14368/08 clinical isolate after 48 hrs by microdilution assay; assay type: functional; conditions: HK14368/08, 48 h
Staphylococcus aureus [9] = assay: Antibacterial activity against methicillin-resistant Staphylococcus aureus HK5996/08 clinical isolate after 24 hrs by microdilution assay; assay type: functional; conditions: HK5996/08, 24 h
TERT-RPE1 [10] = assay: Cytotoxicity against human RPE1 cells assessed as reduction in cell viability after 48 hrs by ATPlite-based luminescent assay; conditions: RPE-1, 48 h
Outline: (§3)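 Cells were grown […] with 10% FBS, glutamax, NEAA and pen/strep at 37 °C, 5% CO2. Media were DMEM for RPE-1, HepG2 and BJ (BJ plus 10 ng/ml bFGF), F-12K for PC3, and IMDM for K562/HL-60. Cells were seeded at 500 per well and dosed from DMSO at 12 concentrations, 40 µM to 1 nM, in triplicate. After 48 h, intracellular ATP was read by luminescence. ED50 was obtained by variable-slope nonlinear regression.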

Pseudomonas aeruginosa [11] = assay: Antibacterial activity against Pseudomonas aeruginosa ATCC 9027 after 48 hrs by microdilution assay; assay type: functional; conditions: ATCC 9027, 48 h; outline: as §1
HL-60 [12] = assay: Cytotoxicity against human HL60 cells assessed as reduction in cell viability after 48 hrs by ATPlite-based luminescent assay; conditions: HL-60, 48 h; outline: as §3
Klebsiella pneumoniae [13] = assay: Antibacterial activity against Klebsiella pneumoniae HK14368/08 clinical isolate after 24 hrs by microdilution assay; assay type: functional; conditions: HK14368/08, 24 h
HL-60 [14] = assay: Induction of apoptosis in human HL60 cells assessed as caspase 3/7 activity after 24 hrs by caspase-glo luminescent assay; assay type: cell-based; conditions: HL-60, 24 h; outline: as §2
K562 [15] = assay: Cytotoxicity against human K562 cells assessed as reduction in cell viability after 48 hrs by ATPlite-based luminescent assay; conditions: K562, 48 h; outline: as §3
MCF7 = assay: Cytotoxicity against human MCF7 cells assessed as reduction in cell viability after 48 hrs by ATPlite-based luminescent assay; conditions: MCF7, 48 h
Enterococcus sp. [16] = assay: Antibacterial activity against Enterococcus sp. HK14365/08 clinical isolate after 24 hrs by microdilution assay; assay type: functional; conditions: HK14365/08, 24 h
Klebsiella pneumoniae [17] = assay: Antibacterial activity against Klebsiella pneumoniae HK11750/08 clinical isolate after 24 hrs by microdilution assay; assay type: functional; conditions: HK11750/08, 24 h
Escherichia coli [18] = assay: Antibacterial activity against Escherichia coli ATCC 8739 after 24 hrs by microdilution assay; assay type: functional; conditions: ATCC 8739, 24 h; outline: as §1
Enterococcus sp. [19] = assay: Antibacterial activity against Enterococcus sp. HK14365/08 clinical isolate after 48 hrs by microdilution assay; assay type: functional; conditions: HK14365/08, 48 h
PC-3 [20] = assay: Induction of apoptosis in human PC3 cells assessed as caspase 3/7 activity after 24 hrs by caspase-glo luminescent assay; assay type: cell-based; conditions: PC-3, 24 h; outline: as §2
Staphylococcus aureus [21] = assay: Antibacterial activity against methicillin-resistant Staphylococcus aureus HK5996/08 clinical isolate after 48 hrs by microdilution assay; assay type: functional; conditions: HK5996/08, 48 h
Staphylococcus aureus [22] = assay: Antibacterial activity against Staphylococcus aureus ATCC 6538 after 24 hrs by microdilution assay; assay type: functional; conditions: ATCC 6538, 24 h
HepG2 [23] = assay: Cytotoxicity against human HepG2 cells assessed as reduction in cell viability after 48 hrs by ATPlite-based luminescent assay; conditions: HepG2, 48 h; outline: as §3
K562 [24] = assay: Induction of apoptosis in human K562 cells assessed as caspase 3/7 activity after 24 hrs by caspase-glo luminescent assay; assay type: cell-based; conditions: K562, 24 h; outline: as §2
HepG2 [25] = assay: Induction of apoptosis in human HepG2 cells assessed as caspase 3/7 activity after 24 hrs by caspase-glo luminescent assay; assay type: cell-based; conditions: HepG2, 24 h; outline: as §2
BJ = assay: Cytotoxicity against human BJ cells assessed as reduction in cell viability after 48 hrs by ATPlite-based luminescent assay; outline: as §3
PC-3 [26] = assay: Cytotoxicity against human PC3 cells assessed as reduction in cell viability after 48 hrs by ATPlite-based luminescent assay; conditions: PC-3, 48 h; outline: as §3

Structure (SMILES)	MIC95 (Klebsiella pneumoniae [1])	MIC95 (Escherichia coli [2])	MIC95 [3]	MIC95 (Pseudomonas aeruginosa [4])	MIC95 [5]	IC50 (TERT-RPE1 [6])	MIC95 (Staphylococcus aureus [7])	MIC95 (Klebsiella pneumoniae [8])	MIC95 (Staphylococcus aureus [9])	IC50 (TERT-RPE1 [10])	MIC95 (Pseudomonas aeruginosa [11])	IC50 (HL-60 [12])	MIC95 (Klebsiella pneumoniae [13])	IC50 (HL-60 [14])	IC50 (K562 [15])	IC50 (MCF7)	MIC95 (Enterococcus sp. [16])	MIC95 (Klebsiella pneumoniae [17])	MIC95 (Escherichia coli [18])	MIC95 (Enterococcus sp. [19])	further results
COc1ccc(C2=C(c3ccc(S(C)(=O)=O)cc3)COC2=O)cc1	> 500 µM	> 500 µM	> 500 µM	> 500 µM	> 500 µM	> 40 µM	> 500 µM	> 500 µM	> 500 µM	> 40 µM	> 500 µM	> 40 µM	> 500 µM	> 40 µM	> 40 µM	> 40 µM	> 500 µM	> 500 µM	> 500 µM	> 500 µM	IC50 (PC-3 [20]): > 40 µM; MIC95 (Staphylococcus aureus [21]): > 500 µM; MIC95 (Staphylococcus aureus [22]): > 500 µM; IC50 (HepG2 [23]): > 40 µM; IC50 (K562 [24]): > 40 µM; IC50 (HepG2 [25]): > 40 µM; IC50 (BJ): > 40 µM; IC50 (PC-3 [26]): > 40 µM
Cc1ccc(C2=C(c3cccc(Cl)c3)C(=O)OC2)cc1	> 500 µM	> 500 µM	15.6 µM (≈ 4.45 µg/mL)	> 500 µM	15.6 µM (≈ 4.45 µg/mL)	> 40 µM	1.95 µM (≈ 0.555 µg/mL)	> 500 µM	15.6 µM (≈ 4.45 µg/mL)	0.88 µM	> 500 µM	0.48 µM	> 500 µM	> 40 µM	0.21 µM	> 40 µM	> 500 µM	> 500 µM	> 500 µM	> 500 µM	IC50 (PC-3 [20]): > 40 µM; MIC95 (Staphylococcus aureus [21]): 15.6 µM (≈ 4.45 µg/mL); MIC95 (Staphylococcus aureus [22]): 1.95 µM (≈ 0.555 µg/mL); IC50 (HepG2 [23]): > 40 µM; IC50 (K562 [24]): > 40 µM; IC50 (HepG2 [25]): > 40 µM; IC50 (BJ): > 40 µM; IC50 (PC-3 [26]): > 40 µM
O=C1OCC(c2ccccc2)=C1c1cccc(C(F)(F)F)c1	> 500 µM	> 500 µM	31.2 µM (≈ 9.51 µg/mL)	> 500 µM	31.2 µM (≈ 9.51 µg/mL)	> 40 µM	15.6 µM (≈ 4.75 µg/mL)	> 500 µM	62.5 µM (≈ 19 µg/mL)	> 40 µM	> 500 µM	> 40 µM	> 500 µM	> 40 µM	> 40 µM	> 40 µM	> 500 µM	> 500 µM	> 500 µM	> 500 µM	IC50 (PC-3 [20]): > 40 µM; MIC95 (Staphylococcus aureus [21]): 62.5 µM (≈ 19 µg/mL); MIC95 (Staphylococcus aureus [22]): 15.6 µM (≈ 4.75 µg/mL); IC50 (HepG2 [23]): > 40 µM; IC50 (K562 [24]): > 40 µM; IC50 (HepG2 [25]): > 40 µM; IC50 (BJ): > 40 µM; IC50 (PC-3 [26]): > 40 µM
